Results: ChEMBL document CHEMBL5712899, “WDR5 supports colon cancer cells by promoting methylation of H3K4 and suppressing DNA damage” (2018)
The source made the active and inactive calls. The rule behind the calls is not given here.

How the values were obtained:
[1] = tested on: SW480; assay: Inhibition of colony formation in human SW480 cells assessed as decrease in number of colonies at 10 uM incubated for 10 to 14 days; type: functional, cell-based; details: time 10-14 day
Procedure, shortened: (§1)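 Colony assay in 24-well plates with compound for 10–14 days, diluted from 10 mM DMSO stock to a final 0.1% DMSO (vehicle control). Colony number and average colony size quantified per line. Unpaired two-sided t-test.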

[2] = tested on: HCT-116; assay: Induction of apoptosis in human HCT-116 cells assessed as viable cells at 10 uM measured after 48 hrs by Annexin V/Propidium iodide staining based flow cytometry (reference value: 62.7%); type: functional; details: read-out: Activity
[3] = tested on: SW-620; assay: Induction of apoptosis in human SW620 cells assessed as necrotic cells at 10 uM measured after 48 hrs by Annexin V/Propidium iodide staining based flow cytometry (reference value: 0.87%); type: functional
[4] = tested on: SW-620; assay: Induction of apoptosis in human SW620 cells assessed as early apoptotic cells at 10 uM measured after 48 hrs by Annexin V/Propidium iodide staining based flow cytometry (reference value: 4.03%); type: functional
[5] = tested on: HCT-116; assay: Cytotoxicity against human HCT-116 cells assessed as decrease in cell viability at 10 uM for 72 hrs by Alamar Blue assay; type: functional, cell-based
Procedure, shortened: (§2)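 Cells grown in DMEM with 10% FBS and treated 72 h with compound diluted 1:1000 from 10 mM DMSO stock (final 0.1% DMSO, vehicle control). alamarBlue added at 100 μL per mL medium for 1–3 h at 37 °C, then fluorescence read. Values background-subtracted against cell-free wells and normalized to control set to 1. Shown ± SD; unpaired two-sided t-test.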

[6] = tested on: RKO; assay: Inhibition of colony formation in human RKO cells assessed as decrease in number of colonies at 10 uM incubated for 10 to 14 days; type: functional, cell-based; details: time 10-14 day; procedure, shortened: as §1
[7] = tested on: T84; assay: Cytotoxicity against human T84 cells assessed as reduction in cell viability at 10 uM for 72 hrs by Alamar Blue assay relative to control; type: functional; procedure, shortened: as §2
[8] = tested on: HCT-116; assay: Induction of apoptosis in human HCT-116 cells assessed as necrotic cells at 10 uM measured after 48 hrs by Annexin V/Propidium iodide staining based flow cytometry (reference value: 0.67%); type: functional
[9] = tested on: RKO; assay: Inhibition of colony formation in human RKO cells assessed as decrease in colony size at 10 uM incubated for 10 to 14 days; type: functional, cell-based; details: time 10-14 day; procedure, shortened: as §1
[10] = tested on: T84; assay: Inhibition of colony formation in human T84 cells assessed as decrease in colony size at 10 uM incubated for 10 to 14 days; type: functional, cell-based; details: time 10-14 day; procedure, shortened: as §1
[11] = tested on: SW-620; assay: Induction of apoptosis in human SW620 cells assessed as late apoptotic cells at 10 uM measured after 48 hrs by Annexin V/Propidium iodide staining based flow cytometry (reference value: 10.3%); type: functional
[12] = tested on: RKO; assay: Induction of apoptosis in human RKO cells assessed as viable cells at 10 uM measured after 48 hrs by Annexin V/Propidium iodide staining based flow cytometry (Rvb =76.1%); type: functional; details: read-out: Activity
[13] = tested on: SW-620; assay: Cell cycle arrest in human SW620 cells assessed as increase in G1-phase cell population at 10 uM measured after 48 hrs by propidium iodide staining based flow cytometry; type: functional
Procedure, shortened: (§3)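 Fixed overnight at −20 °C in ice-cold 70% ethanol after collecting adherent and nonadherent cells. Rehydrated in PBS for 15 min at 37 °C, then PI-stained for 8–15 h. Read on an LSR II flow cytometer with cell-cycle modelling for phase percentages. Compound added from 10 mM DMSO stock diluted 1:1000 into pre-warmed medium (0.1% DMSO vehicle control). Unpaired two-sided t-test.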

[14] = tested on: RKO; assay: Cytotoxicity against human RKO cells assessed as decrease in cell viability at 10 uM measured after 72 hrs by Alamar Blue assay; type: functional, cell-based; procedure, shortened: as §2
[15] = tested on: SW-620; assay: Cytotoxicity against human SW620 cells assessed as reduction in cell viability at 10 uM for 72 hrs by Alamar Blue assay relative to control; type: functional; procedure, shortened: as §2
[16] = tested on: HCT-116; assay: Inhibition of colony formation in human HCT-116 cells assessed as decrease in colony size at 10 uM incubated for 10 to 14 days; type: functional, cell-based; details: time 10-14 day; procedure, shortened: as §1
[17] = tested on: SW-620; assay: Inhibition of colony formation in human SW620 cells assessed as decrease in number of colonies at 10 uM incubated for 10 to 14 days; type: functional, cell-based; details: time 10-14 day; procedure, shortened: as §1
[18] = Inhibition of RBBP5 interaction with flag-tagged human WDR5 expressed in HEK293T cells assessed as endogenous RBBP5 level at 10 uM measured after 5 hrs by co-immunoprecipitation assay relative to control; parameters: scale not given: the % may be the effect or the level left; details: condition malignant colon neoplasm
[19] = tested on: LoVo; assay: Inhibition of colony formation in human LoVo cells assessed as decrease in colony size at 10 uM incubated for 10 to 14 days; type: functional, cell-based; details: time 10-14 day; procedure, shortened: as §1
[20] = tested on: LoVo; assay: Inhibition of colony formation in human LoVo cells assessed as decrease in number of colonies at 10 uM incubated for 10 to 14 days; type: functional, cell-based; details: time 10-14 day; procedure, shortened: as §1
[21] = tested on: RKO; assay: Induction of apoptosis in human RKO cells assessed as early apoptotic cells at 10 uM measured after 48 hrs by Annexin V/Propidium iodide staining based flow cytometry (reference value: 16.7%); type: functional
[22] = tested on: SW-620; assay: Inhibition of colony formation in human SW620 cells assessed as decrease in colony size at 10 uM incubated for 10 to 14 days; type: functional, cell-based; details: time 10-14 day; procedure, shortened: as §1
[23] = tested on: T84; assay: Inhibition of colony formation in human T84 cells assessed as decrease in number of colonies at 10 uM incubated for 10 to 14 days; type: functional, cell-based; details: time 10-14 day; procedure, shortened: as §1
[24] = tested on: HCT-116; assay: Induction of apoptosis in human HCT-116 cells assessed as late apoptotic cells at 10 uM measured after 48 hrs by Annexin V/Propidium iodide staining based flow cytometry (reference value: 17.2%); type: functional
[25] = tested on: RKO; assay: Induction of apoptosis in human RKO cells assessed as necrotic cells at 10 uM measured after 48 hrs by Annexin V/Propidium iodide staining based flow cytometry (reference value: 0.54%); type: functional
[26] = tested on: HCT-116; assay: Induction of apoptosis in human HCT-116 cells assessed as early apoptotic cells at 10 uM measured after 48 hrs by Annexin V/Propidium iodide staining based flow cytometry (reference value: 19.4%); type: functional
[27] = tested on: SW-620; assay: Induction of apoptosis in human SW620 cells assessed as viable cells at 10 uM measured after 48 hrs by Annexin V/Propidium iodide staining based flow cytometry (Rvb =84.8%); type: functional; details: read-out: Activity
[28] = tested on: RKO; assay: Induction of apoptosis in human RKO cells assessed as late apoptotic cells at 10 uM measured after 48 hrs by Annexin V/Propidium iodide staining based flow cytometry (reference value: 6.58%); type: functional
[29] = tested on: RKO; assay: Cell cycle arrest in human RKO cells assessed as increase in G1-phase cell population at 10 uM measured after 48 hrs by propidium iodide staining based flow cytometry; type: functional; procedure, shortened: as §3

SMILES: CN1CCN(c2ccc(-c3cccc(CN4CCOCC4)c3)cc2NC(=O)c2c[nH]c(=O)cc2C(F)(F)F)CC1
- inhibition [1]: Active
- viability at 10 µM [2]: 46.1%
- Activity [3]: 0.43%
- Activity [4]: 8.01%
- Activity [5]: Active
- inhibition [6]: Active
- Activity [7]: 50%
- Activity [8]: 1.36%
- inhibition [9]: inactive
- inhibition [10]: Active
- Activity [11]: 10.3%
- viability at 10 µM [12]: 68.5%
- Activity [13]: Active
- Activity [14]: Active
- Activity [15]: 50%
- inhibition [16]: Active
- inhibition [17]: Active
- Activity [18]: <20%
- inhibition [19]: inactive
- inhibition [20]: inactive
- Activity [21]: 27%
- inhibition [22]: Active
- inhibition [23]: Active
- Activity [24]: 30.4%
- Activity [25]: 0.18%
- Activity [26]: 22.2%
- viability at 10 µM [27]: 81.3%
- Activity [28]: 4.3%
- Activity [29]: Active
